Source: ChEMBL document CHEMBL3865837, “Chemical Constituents of the Rhizomes of Bletilla formosana and Their Potential Anti-inflammatory Activity” (J Nat Prod, 2016)

Assays:
[1] = Antiinflammatory activity in human neutrophils assessed as inhibition of FMLP/cytochalasin B-induced superoxide anion generation by measuring superoxide dismutase-inhibitable reduction of ferricytochrome c preincubated for 5 mins followed by FMLP/cytochalasin B-induction by spectrophotometric analysis; format: functional, cell-based; details: Neutrophil
In short: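 Neutrophils isolated from healthy donor venous blood (20−30 years old) by dextran sedimentation, Ficoll Hypaque centrifugation and hypotonic erythrocyte lysis, kept at 4 °C in Ca2+-free HBSS pH 7.4. Cells (6 × 10^5 cells/mL) with 0.5 mg/mL ferricytochrome c and 1 mM Ca2+, 37 °C 2 min; compound or 0.1% DMSO 5 min; CB 1 μg/mL 3 min; FMLP 100 nM. A550 followed continuously, ±SOD 100 U/mL; IC50, mean ± SEM, n = 3 or 4.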

[2] = Antiinflammatory activity in human neutrophils assessed as inhibition of fMLP/CB-induced elastase release using MeO-Suc-Ala-Ala-Pro-Val-p-nitroanilide as elastase substrate preincubated for 5 mins followed by fMLP/CB-induction; format: functional, cell-based; details: Neutrophil
In short: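 Donor neutrophils (dextran/Ficoll/hypotonic lysis, held at 4 °C in Ca2+-free HBSS pH 7.4) at 6 × 10^5 cells/mL, equilibrated with 100 μM MeO-Suc-Ala-Ala-Pro-Val-p-nitroanilide at 37 °C for 2 min. Compound or 0.1% DMSO vehicle added for 5 min, then activated with FMLP 100 nM plus CB 0.5 μg/mL. A405 read continuously. IC50 given as mean ± SEM, n = 3 or 4.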

Row | Compound | IC50 [1] [µM] | IC50 [2] [µM]
1 | COc1cc2c(ccc3c(-c4c(O)cc(OC)c5c4ccc4cc(O)c(OC)cc45)c(O)cc(OC)c32)cc1O | 1.5 | 0.3
2 | COc1cc(O)c(Cc2ccc(O)cc2)c2ccc3cc(O)ccc3c12 | 0.5 | 0.9
3 | COc1c(O)c(-c2c(O)c(OC)c(OC)c3c2CCc2cc(O)ccc2-3)c2c(c1OC)-c1ccc(O)cc1CC2 | 2.5 | > 10
4 | COc1cc(CCc2cccc(O)c2)c(Cc2ccc(O)cc2)c(O)c1Cc1ccc(O)cc1 | 1.1 | 1.1
5 | COc1cc(O)cc(CCc2cccc(O)c2)c1-c1c(OC)cc(O)c2c1CCc1cc(O)ccc1-2 | 0.4 | 0.6
6 | COc1c(O)cc2ccc3c(Cc4ccc(O)cc4)c(O)ccc3c2c1OC | 1.4 | 1.3
7 | COc1c(Cc2ccc(O)cc2)c(O)c(Cc2ccc(O)cc2)c2c1-c1ccc(O)cc1CC2 | 1.1 | 1.8
8 | COc1cc(O)c(Cc2ccc(O)cc2)c(CCc2cccc(O)c2)c1Cc1ccc(O)cc1 | 0.7 | 0.7
9 | COc1cc2c(cc1O)CCc1cc(O)c(OC)c(OC)c1-2 | 0.2 | 5.7
10 | COc1cc(O)c(Cc2ccc(O)cc2)c2c1-c1ccc(O)cc1CC2 | 0.2 | 2
11 | COc1cc(CCc2cccc(O)c2)cc(O)c1-c1c(O)cc(OC)c2c1CCc1cc(O)ccc1-2 | 4.9 | > 10
12 | COc1cc(O)cc(CCc2cccc(O)c2)c1 [BATATASIN III] | 0.9 | 4.7
13 | COc1cc2c(cc1O)CCc1c(-c3c(O)cc(OC)c4c3CCc3cc(O)ccc3-4)c(O)cc(OC)c1-2 | 2.4 | 0.7
14 | O=Cc1ccc(O)cc1 [4-HYDROXYBENZALDEHYDE] | > 10 | 3.3
15 | COc1cc(O)cc2c1-c1cc(-c3c(O)cc(OC)c4c3CCc3cc(O)ccc3-4)c(O)cc1CC2 | 1.5 | 0.5
16 | COc1cccc(CCc2c(Cc3ccc(O)cc3)c(O)cc(OC)c2Cc2ccc(O)cc2)c1 | 6.3 | 4.2
17 | COc1cc(O)cc2c1-c1cc(-c3c(O)cc(OC)c4c3ccc3cc(O)ccc34)c(O)cc1CC2 | 4.2 | 1.2
18 | CC(C)C[C@@](O)(CC(=O)OCc1ccc(O[C@@H]2O[C@H](CO)[C@@H](O)[C@H](O)[C@H]2O)cc1)C(=O)OCc1ccc(O[C@@H]2O[C@H](CO)[C@@H](O)[C@H](O)[C@H]2O)cc1 | > 10 | > 10
19 | CC[C@@H](CC[C@@H](C)[C@H]1CC[C@H]2[C@@H]3CC=C4C[C@@H](O[C@@H]5O[C@H](CO)[C@@H](O)[C@H](O)[C@H]5O)CC[C@]4(C)[C@H]3CC[C@]12C)C(C)C | > 10 | > 10
20 | COc1cc(CCc2cccc(O)c2)cc(O)c1Cc1ccc(O)cc1 | 2.2 | 0.9
21 | COc1cc2c(ccc3cc(O)c(OC)c(OC)c32)cc1O | 2 | 2.1

Row | Compound | IC50 [1] [µM] | IC50 [2] [µM]
22 | COC1=CC(=O)C2=C(CCc3cc(O)ccc32)C1=O | > 10 | > 10
23 | COc1cccc(CCc2cc(O)cc(OC)c2)c1 | 6.5 | > 10
24 | COc1cc(O)c(-c2c(O)c(Cc3ccc(O)cc3)c3c(c2OC)-c2ccc(O)cc2CC3)c2c1-c1ccc(O)cc1CC2 | 0.2 | 0.4
25 | COc1cc(O)cc(CCc2cccc(O)c2)c1Cc1ccc(O)cc1 | 1.7 | 2.8
26 | COc1cc(O)cc(CCc2ccccc2)c1 | 6.5 | > 10
27 | COc1cc(O)c(-c2c(O)cc(OC)c3c2ccc2cc(O)ccc23)c2ccc3cc(O)ccc3c12 [CIRRHOPETALANTHIN] | 1.4 | 0.6
28 | COc1c(O)cc2ccc3cc(O)ccc3c2c1OC [NUDOL] | 1.7 | > 10
29 | COc1cc(O)cc(CCc2ccc(O)c(OC)c2)c1 [GIGANTOL] | 2.1 | 3.2
30 | COc1cc2c(ccc3c(-c4c(O)cc(OC)c5c4ccc4cc(O)ccc45)c(O)cc(OC)c32)cc1O | 1.9 | 1.7
31 | COc1cc(O)c(-c2c(O)cc(OC)c3c2ccc2cc(O)ccc23)c2c1-c1ccc(O)cc1CC2 [CIRRHOPETALANTHRIN] | 0.9 | 0.6
32 | COc1c(O)c(Cc2ccc(O)cc2)c2ccc3cc(O)ccc3c2c1OC | 1.6 | 1.9
33 | CC[C@H](Nc1ncnc2[nH]cnc12)c1nc2cccc(F)c2c(=O)n1-c1ccccc1 [IDELALISIB] | 0.1 | 0.3
34 | COc1cc(O)c(Cc2ccc(O)cc2)c(CCc2cccc(O)c2)c1 | 3.6 | 2.2
35 | COc1cc(O)c(-c2c(O)cc3c(c2OC)-c2ccc(O)cc2CC3)c2c1-c1ccc(O)cc1CC2 | 1.8 | 1.4
36 | COc1cc(O)cc2c1-c1ccc(O)cc1CC2 | 0.4 | > 10
37 | COc1cc2ccc3c(-c4c(O)cc(OC)c5c4ccc4cc(O)c(OC)cc45)c(O)cc(OC)c3c2cc1O | 2.8 | 1.6
38 | COc1cc2ccc3cc(O)ccc3c2c(OC)c1O | 2.6 | 4.9
39 | COc1c(O)cc2c(c1OC)-c1ccc(O)cc1CC2 [ERIANTHRIDIN] | 0.3 | 2
40 | COc1c(Cc2ccc(O)cc2)c(O)cc2c1-c1ccc(O)cc1CC2 | 0.2 | 2
41 | CCOCc1ccc(O)cc1 | > 10 | > 10
